The source made the active and inactive calls. No cut-off for these calls is given here.
What was measured:
[1] = Inhibition of soybean 15-lipoxygenase by MBTH-DMAB method; set-up: species or system Glycine max
Method in brief: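 Test sample in ethanol was preincubated 5 min at room temperature with SLO (stock 4000 units/mL) in 50 mM phosphate, pH 7.0, with an ethanol control. Linoleic acid (Tween 20/KOH) started peroxidation. After 7 min, DMAB (solution A) and then MBTH with hemoglobin at pH 5.0 (solution B) developed colour. After 5 min more, 2% SDS stopped the reaction.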

[2] = biological target: T1, Polyunsaturated fatty acid lipoxygenase ALOX15 (Homo sapiens, UniProt P16050); experiment: Inhibition of recombinant human 15-lipoxygenase by MBTH-DMAB method
T1 sequence (P16050 whole entry): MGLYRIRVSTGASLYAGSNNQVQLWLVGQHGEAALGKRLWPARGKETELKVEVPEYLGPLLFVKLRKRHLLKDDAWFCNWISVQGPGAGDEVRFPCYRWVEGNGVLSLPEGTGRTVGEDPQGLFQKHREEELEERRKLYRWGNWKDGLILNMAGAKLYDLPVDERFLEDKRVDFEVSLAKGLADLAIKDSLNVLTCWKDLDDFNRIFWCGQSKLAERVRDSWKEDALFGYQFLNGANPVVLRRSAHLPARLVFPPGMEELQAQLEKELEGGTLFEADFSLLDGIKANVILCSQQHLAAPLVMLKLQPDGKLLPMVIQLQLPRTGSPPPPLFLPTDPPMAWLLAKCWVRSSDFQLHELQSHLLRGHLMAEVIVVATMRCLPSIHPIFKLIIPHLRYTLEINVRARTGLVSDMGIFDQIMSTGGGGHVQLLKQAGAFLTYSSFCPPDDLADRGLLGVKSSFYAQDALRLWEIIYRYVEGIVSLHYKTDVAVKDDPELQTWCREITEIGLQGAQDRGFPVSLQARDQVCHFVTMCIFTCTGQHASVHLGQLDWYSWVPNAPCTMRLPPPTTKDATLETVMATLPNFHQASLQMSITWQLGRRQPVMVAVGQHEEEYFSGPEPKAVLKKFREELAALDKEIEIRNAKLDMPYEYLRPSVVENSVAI

Glycine max = experiment: Competitive inhibition of soybean 15-lipoxygenase at 1.25 to 5 uM by Lineweaver-Burk plot
Method in brief: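 Soybean 15-lipoxygenase activity was read by the MBTH–DMAB end-point method at linoleic acid levels of 25, 50, 100 and 200, plotted as double-reciprocal (Lineweaver–Burk) curves with and without inhibitor.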

Row | Compound | IC50 [1] | IC50 [2] | inhibition (Glycine max)
1 | CC(C)=CCC/C(C)=C/COc1ccc2oc(=O)ccc2c1 | 9.6 µM | 6.8 µM | 
2 | CC(C)=CCOc1ccc2oc(=O)ccc2c1 | 69.4 µM |  | 
3 | CC(C)=CCC/C(C)=C/COc1cc2ccccc2oc1=O | 4.7 µM | > 100 µM | 
4 | CC(C)=CCC/C(C)=C/COc1ccc2ccc(=O)oc2c1 [AURAPTENE] | 6.3 µM |  | 
5 | CC(C)=CCC/C(C)=C/COc1cc(=O)oc2ccccc12 | 5.6 µM | 42.6 µM | 
6 | CC(C)=CCC/C(C)=C/CC/C(C)=C/COc1ccccc1 [FARNESYL PHENYL ETHER] | 2.7 µM | > 50 µM | 
7 | CC(C)=CCOc1cccc2oc(=O)ccc12 | 39.8 µM |  | 
8 | CC(C)=CCC/C(C)=C/CC/C(C)=C/COc1ccc2ccc(=O)oc2c1 [UMBELLIPRENIN] | 3.1 µM |  | 
9 | CC(C)=CCC/C(C)=C/CC/C(C)=C/COc1cc(=O)oc2ccccc12 | 3.5 µM |  | 
10 | Cc1nc(N2CCN(C)CC2)nc2c1Nc1ccccc1S2 | 21.2 µM |  | 
11 | CC(C)=CCOc1cccc2ccc(=O)oc12 | 46.5 µM |  | 
12 | CC(C)=CCC/C(C)=C/COc1cccc2ccc(=O)oc12 | 8.1 µM |  | 
13 | CC(C)=CCC/C(C)=C/CC/C(C)=C/COc1cccc2ccc(=O)oc12 | 5.8 µM |  | 
14 | CC(C)=CCOc1ccc2ccc(=O)oc2c1 [7-PRENYLOXYCOUMARIN] | 60.4 µM |  | 
15 | CC(C)=CCOc1cc2ccccc2oc1=O | 54.4 µM |  | 
16 | CC(C)=CCC/C(C)=C/CC/C(C)=C/COc1cccc2oc(=O)ccc12 | 0.8 µM | 3.6 µM | 
17 | O=C(O)/C=C/c1ccc(O)c(O)c1 [CAFFEIC ACID] | 39.4 µM |  | 
18 | CC(C)=CCOc1cc(=O)oc2ccccc12 | 43.9 µM |  | 
19 | CC(C)=CCC/C(C)=C/CC/C(C)=C/COc1ccc2oc(=O)ccc2c1 | 2.1 µM | 1.3 µM | 
20 | CC(C)=CCC/C(C)=C/COc1cccc2oc(=O)ccc12 | 2.8 µM |  | 
21 | CC(C)=CCC/C(C)=C/CC/C(C)=C/COc1cc2ccccc2oc1=O | 1.7 µM | > 50 µM | Active
